# Measured values reported in ChEMBL document CHEMBL5120742, “Multi-target weapons: diaryl-pyrazoline thiazolidinediones simultaneously targeting VEGFR-2 and HDAC cancer hallmarks” (RSC Med Chem, 2021).
# The source made the active and inactive calls. The rule behind the calls is not given here.
# What was measured:
# [1] = molecular target: T1, Histone deacetylase 8 (Homo sapiens) (UniProt Q9BY41); assay: Inhibition of recombinant human N-terminal His6-SUMO-tagged C-terminal SII-tagged HDAC8 expressed in Escherichia coli (BL21) DE3 pLysS cells assessed as residual activity at 50 uM using BocLys(trifluoroacetyl)-AMC as substrate incubated for 30 mins by fluorescence assay relative to control
# T1 sequence (whole entry): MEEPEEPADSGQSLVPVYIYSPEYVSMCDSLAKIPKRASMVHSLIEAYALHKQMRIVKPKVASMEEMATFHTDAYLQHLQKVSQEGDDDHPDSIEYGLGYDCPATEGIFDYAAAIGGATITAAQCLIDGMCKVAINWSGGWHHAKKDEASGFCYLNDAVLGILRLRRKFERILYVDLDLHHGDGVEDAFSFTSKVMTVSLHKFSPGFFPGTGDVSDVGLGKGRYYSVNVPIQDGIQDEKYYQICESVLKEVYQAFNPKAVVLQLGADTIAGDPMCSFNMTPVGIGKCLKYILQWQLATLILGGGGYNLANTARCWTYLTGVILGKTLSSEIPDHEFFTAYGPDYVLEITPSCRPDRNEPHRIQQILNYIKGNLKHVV
# Procedure, shortened: (§1)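 Catalytic-domain HDAC4 (His6-SUMO/SII-tagged) and full-length codon-optimized human HDAC8 were expressed in E. coli BL21 DE3 pLysS from pET14b. Both were assayed in a two-step fluorogenic format with Boc-Lys(trifluoroacetyl)-AMC, followed by trypsin development. Compounds were screened first at 50 µM for residual activity.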
# [2] = molecular target: T2, Histone deacetylase 8 (Homo sapiens, UniProt Q9BY41); assay: Inhibition of recombinant human N-terminal His6-SUMO-tagged C-terminal SII-tagged HDAC8 expressed in Escherichia coli (BL21) DE3 pLysS cells using BocLys(trifluoroacetyl)-AMC as substrate incubated for 30 mins by fluorescence assay; procedure, shortened: as §1
# T2 sequence (Q9BY41 whole entry): T1 sequence (whole entry)
# [3] = molecular target: Histone deacetylase 3/Nuclear receptor corepressor 2 (HDAC3/NCoR2) (Homo sapiens, UniProt O15379); assay: Inhibition of C-terminal His-tagged recombinant human HDAC3 (1 to 428 residues)/N-terminal GST-tagged recombinant human NCoR2 (395 to 489 residues) co-expressed in baculovirus infected Sf9 cells using Boc-Lys(acetyl)-AMC as substrate incubated for 30 mins by fluorescence assay
# Chain of Histone deacetylase 3/Nuclear receptor corepressor 2 (HDAC3/NCoR2) (O15379 whole entry, the tested form may be a part): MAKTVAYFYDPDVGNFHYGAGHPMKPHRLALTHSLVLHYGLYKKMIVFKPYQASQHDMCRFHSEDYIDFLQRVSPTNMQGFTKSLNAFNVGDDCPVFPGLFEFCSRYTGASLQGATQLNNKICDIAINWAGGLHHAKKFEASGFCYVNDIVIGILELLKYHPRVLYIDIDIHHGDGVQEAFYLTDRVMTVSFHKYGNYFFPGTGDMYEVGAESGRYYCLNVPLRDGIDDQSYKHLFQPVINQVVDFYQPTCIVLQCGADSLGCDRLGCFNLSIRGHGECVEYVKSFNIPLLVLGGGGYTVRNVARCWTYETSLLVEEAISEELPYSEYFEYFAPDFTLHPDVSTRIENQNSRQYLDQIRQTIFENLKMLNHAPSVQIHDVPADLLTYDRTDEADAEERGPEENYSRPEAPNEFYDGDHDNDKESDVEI
# Chain of Histone deacetylase 3/Nuclear receptor corepressor 2 (HDAC3/NCoR2) (Q9Y618 whole entry, further chain, the tested form may be a part): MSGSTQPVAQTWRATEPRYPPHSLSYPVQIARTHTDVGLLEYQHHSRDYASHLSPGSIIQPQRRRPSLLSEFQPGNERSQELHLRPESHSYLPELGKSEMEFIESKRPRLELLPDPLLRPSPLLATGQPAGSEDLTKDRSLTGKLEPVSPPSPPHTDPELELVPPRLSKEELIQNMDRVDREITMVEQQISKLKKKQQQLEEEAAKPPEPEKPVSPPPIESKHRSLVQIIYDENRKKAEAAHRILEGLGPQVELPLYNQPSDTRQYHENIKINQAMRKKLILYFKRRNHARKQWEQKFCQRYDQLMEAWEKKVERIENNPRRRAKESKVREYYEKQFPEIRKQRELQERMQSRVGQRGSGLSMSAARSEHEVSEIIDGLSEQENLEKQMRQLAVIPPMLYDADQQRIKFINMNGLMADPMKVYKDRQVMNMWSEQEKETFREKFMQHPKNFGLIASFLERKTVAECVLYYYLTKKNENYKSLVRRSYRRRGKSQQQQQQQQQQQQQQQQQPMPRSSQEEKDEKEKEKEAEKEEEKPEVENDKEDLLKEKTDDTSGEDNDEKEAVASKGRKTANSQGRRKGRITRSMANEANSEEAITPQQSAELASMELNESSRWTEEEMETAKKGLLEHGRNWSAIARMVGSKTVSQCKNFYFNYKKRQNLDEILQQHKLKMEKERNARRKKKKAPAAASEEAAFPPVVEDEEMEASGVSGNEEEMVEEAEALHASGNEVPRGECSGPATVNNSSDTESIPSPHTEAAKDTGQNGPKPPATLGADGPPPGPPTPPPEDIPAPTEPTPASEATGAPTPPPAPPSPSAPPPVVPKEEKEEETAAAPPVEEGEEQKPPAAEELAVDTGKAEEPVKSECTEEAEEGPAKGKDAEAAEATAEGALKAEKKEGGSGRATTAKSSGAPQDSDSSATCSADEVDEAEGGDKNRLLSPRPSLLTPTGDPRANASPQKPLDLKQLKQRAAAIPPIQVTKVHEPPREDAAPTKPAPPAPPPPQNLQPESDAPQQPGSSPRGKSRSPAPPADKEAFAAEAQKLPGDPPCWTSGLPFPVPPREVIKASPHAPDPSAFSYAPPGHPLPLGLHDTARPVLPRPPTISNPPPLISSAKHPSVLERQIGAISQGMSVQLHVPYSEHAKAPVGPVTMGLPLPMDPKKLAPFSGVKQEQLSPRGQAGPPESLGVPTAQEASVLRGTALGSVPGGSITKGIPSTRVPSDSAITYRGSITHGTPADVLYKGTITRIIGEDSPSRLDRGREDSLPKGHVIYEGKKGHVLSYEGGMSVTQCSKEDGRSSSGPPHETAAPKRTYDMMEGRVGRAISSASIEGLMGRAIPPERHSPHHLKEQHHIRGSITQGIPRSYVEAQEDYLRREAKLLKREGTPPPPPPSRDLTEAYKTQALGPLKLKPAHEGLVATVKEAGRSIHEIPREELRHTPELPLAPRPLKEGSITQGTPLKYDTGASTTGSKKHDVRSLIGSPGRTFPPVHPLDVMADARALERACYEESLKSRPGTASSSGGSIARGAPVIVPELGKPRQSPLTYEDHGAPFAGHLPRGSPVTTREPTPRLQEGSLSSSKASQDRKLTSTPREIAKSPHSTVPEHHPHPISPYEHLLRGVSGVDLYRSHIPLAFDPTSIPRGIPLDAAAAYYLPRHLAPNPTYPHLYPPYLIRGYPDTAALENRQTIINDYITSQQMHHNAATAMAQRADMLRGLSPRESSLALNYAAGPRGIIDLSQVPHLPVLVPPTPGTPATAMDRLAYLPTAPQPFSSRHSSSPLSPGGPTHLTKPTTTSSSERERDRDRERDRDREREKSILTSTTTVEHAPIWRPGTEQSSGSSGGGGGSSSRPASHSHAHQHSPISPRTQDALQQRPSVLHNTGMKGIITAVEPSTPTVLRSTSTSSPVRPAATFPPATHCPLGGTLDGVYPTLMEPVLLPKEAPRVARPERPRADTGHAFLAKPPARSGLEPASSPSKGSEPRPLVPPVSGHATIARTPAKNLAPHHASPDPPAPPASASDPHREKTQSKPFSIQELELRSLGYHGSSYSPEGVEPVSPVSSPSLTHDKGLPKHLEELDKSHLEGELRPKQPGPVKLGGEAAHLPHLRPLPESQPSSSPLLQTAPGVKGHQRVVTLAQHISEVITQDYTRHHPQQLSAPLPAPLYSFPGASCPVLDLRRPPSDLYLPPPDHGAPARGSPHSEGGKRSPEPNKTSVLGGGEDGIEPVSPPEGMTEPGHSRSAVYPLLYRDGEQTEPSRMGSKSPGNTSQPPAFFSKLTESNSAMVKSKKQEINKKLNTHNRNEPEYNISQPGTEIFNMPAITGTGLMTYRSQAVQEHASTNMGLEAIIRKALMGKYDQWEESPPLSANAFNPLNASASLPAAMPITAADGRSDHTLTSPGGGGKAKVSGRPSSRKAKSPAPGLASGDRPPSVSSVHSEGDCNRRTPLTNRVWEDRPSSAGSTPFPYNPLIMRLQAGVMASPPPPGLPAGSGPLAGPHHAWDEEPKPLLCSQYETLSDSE
# Procedure, shortened: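 Two-step fluorogenic assay with recombinant HDAC1, 2, 3 or 6. Deacetylation of Boc-Lys(acetyl)-AMC is followed by trypsin conversion of the deacetylated product to a fluorescent signal.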
# [4] = molecular target: T3, Vascular endothelial growth factor receptor 2 (Homo sapiens, UniProt P35968); assay: Inhibition of human VEGFR2 in HUVEC cells assessed as reduction in VEGFR2 phosphorylation at 10 uM incubated for 30 mins by anti-phospho VEGF Tyr 1175 antibody based assay relative to control; format: cell-based
# T3 sequence (P35968 whole entry): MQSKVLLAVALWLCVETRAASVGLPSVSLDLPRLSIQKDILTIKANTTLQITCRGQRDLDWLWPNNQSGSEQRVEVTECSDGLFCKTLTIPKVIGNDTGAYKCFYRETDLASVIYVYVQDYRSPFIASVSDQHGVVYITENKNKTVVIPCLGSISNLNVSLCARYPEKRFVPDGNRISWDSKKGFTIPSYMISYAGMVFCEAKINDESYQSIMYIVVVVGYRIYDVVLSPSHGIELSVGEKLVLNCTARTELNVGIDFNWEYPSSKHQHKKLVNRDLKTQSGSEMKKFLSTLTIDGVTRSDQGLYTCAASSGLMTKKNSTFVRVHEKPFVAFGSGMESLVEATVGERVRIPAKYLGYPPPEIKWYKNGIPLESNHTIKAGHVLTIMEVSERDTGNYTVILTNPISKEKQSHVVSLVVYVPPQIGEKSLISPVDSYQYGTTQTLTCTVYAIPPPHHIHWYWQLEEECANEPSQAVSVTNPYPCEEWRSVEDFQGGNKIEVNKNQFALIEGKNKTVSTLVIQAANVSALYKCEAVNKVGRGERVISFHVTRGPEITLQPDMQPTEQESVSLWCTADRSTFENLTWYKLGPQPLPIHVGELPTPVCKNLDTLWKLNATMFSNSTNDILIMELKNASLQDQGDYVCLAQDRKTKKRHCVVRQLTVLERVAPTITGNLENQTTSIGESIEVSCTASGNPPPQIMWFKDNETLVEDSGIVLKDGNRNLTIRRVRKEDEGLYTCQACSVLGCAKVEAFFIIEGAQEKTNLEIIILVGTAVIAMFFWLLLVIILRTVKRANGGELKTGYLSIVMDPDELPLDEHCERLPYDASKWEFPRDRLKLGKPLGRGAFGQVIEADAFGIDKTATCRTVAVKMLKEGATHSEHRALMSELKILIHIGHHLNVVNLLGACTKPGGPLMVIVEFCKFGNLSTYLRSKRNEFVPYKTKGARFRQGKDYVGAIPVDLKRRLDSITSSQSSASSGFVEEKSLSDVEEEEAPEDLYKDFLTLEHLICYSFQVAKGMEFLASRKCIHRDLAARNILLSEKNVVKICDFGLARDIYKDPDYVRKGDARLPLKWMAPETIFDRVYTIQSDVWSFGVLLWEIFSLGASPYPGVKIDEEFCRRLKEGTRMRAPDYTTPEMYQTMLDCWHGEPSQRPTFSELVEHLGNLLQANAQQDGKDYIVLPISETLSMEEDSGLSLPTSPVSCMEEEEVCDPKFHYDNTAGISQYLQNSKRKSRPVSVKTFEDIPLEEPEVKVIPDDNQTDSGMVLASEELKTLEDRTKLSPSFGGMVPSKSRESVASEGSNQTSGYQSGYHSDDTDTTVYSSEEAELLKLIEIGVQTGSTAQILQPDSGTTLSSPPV
# Procedure, shortened: (§2)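 HUVECs were seeded at 4000–5000 per well in DMEM with 10% FCS for 12 h, then held 24 h in serum. Compound (10 µM) was added with serum for 30 min at 37 °C. Cells were fixed in 4% formaldehyde and probed with anti-phospho-VEGFR Tyr1175 (1:1000), then an HRP secondary (1:5000). TMB signal was stopped with 2N H2SO4 and read at 450 nm. Percent inhibition is normalized to control.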
# [5] = molecular target: T3, Vascular endothelial growth factor receptor 2; assay: Inhibition of human VEGFR2 in HUVEC cells assessed as reduction in VEGFR2 phosphorylation incubated for 30 mins by anti-phospho VEGF Tyr 1175 antibody based assay; format: cell-based; procedure, shortened: as §2
# [6] = tested on: MCF7; assay: Antiproliferative activity against human MCF7 cells assessed as reduction in cell viability after 48 hrs by MTT assay; format: functional, cell-based; conditions: MCF7, 48 h
# Procedure, shortened: (§3)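 MCF-7, K562, A549 and HT-29 lines were seeded in 96-well plates and kept overnight at 37 °C, 5% CO2, 95% humidity. They were then exposed to six concentrations (100 to 2.5) for 48 h. After PBS washes, MTT was added for 4 h at 37 °C and formazan was dissolved in DMSO. Absorbance was read at 570 nm. Survival is mean OD of treated wells over the negative control, and IC50 was derived from that.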
# [7] = tested on: K562; assay: Antiproliferative activity against human K562 cells assessed as reduction in cell viability after 48 hrs by MTT assay; format: functional, cell-based; conditions: K562, 48 h; procedure, shortened: as §3
# [8] = tested on: A549; assay: Antiproliferative activity against human A549 cells assessed as reduction in cell viability after 48 hrs by MTT assay; format: functional, cell-based; conditions: A549, 48 h; procedure, shortened: as §3
# [9] = tested on: HT-29; assay: Antiproliferative activity against human HT-29 cells assessed as reduction in cell viability after 48 hrs by MTT assay; format: functional, cell-based; conditions: HT-29, 48 h; procedure, shortened: as §3
# [10] = organism: Gallus gallus; assay: Inhibition of angiogenesis in chicken chorioallantoic membrane assessed as reduction in number of branching capillaries at 1 to 10 ug/ul after 12 days in presence of human VEGF by stereomicroscopic analysis; conditions: Embryo, dose 1-10 µg/microl, time 12.0 day
# [11] = molecular target: Histone deacetylase 4 (Homo sapiens, UniProt P56524); assay: Binding affinity to recombinant human N-terminal His6-SUMO-tagged C-terminal SII-tagged HDAC4 expressed in Escherichia coli (BL21) DE3 pLysS cells assessed as melting temperature at 100 uM for 15 mins by thermal shift assay
# Procedure, shortened: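 HDAC4 catalytic domain (His6-SUMO/SII, E. coli) at 3 µM was mixed with 100 µM compound in DMSO and held 15 min at 30 °C, then 60 min more at 30 °C. Temperature was stepped by 2 °C with 10 min holds and samples were taken at each step. Samples were centrifuged at 18000g, 4 °C, and the soluble protein was run on SDS-PAGE. Band intensities were fitted to a logistic function, and Tm is the inflection point.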
Activity [1] [%],IC50 [2] [µM],IC50 [3] [µM],inhibition [4] [%],IC50 [5] [µM],IC50 [6] [µM],IC50 [7] [µM],IC50 [8] [µM],IC50 [9] [µM],Tm [11] [°C],Compound,inhibition [10]
45,> 50,> 50,56.7,5,28.4,46.3,19.5,18.8,,O=C1NC(=O)/C(=C\c2ccc(OCC(=O)N3N=C(c4ccc(F)cc4)CC3c3ccco3)cc2)S1 (centres undefined),Active
22,25,11,22.4,,,,,,57.3,O=C1NC(=O)/C(=C\c2ccc(OCC(=O)N3N=C(c4ccc(F)cc4)CC3c3ccc(Cl)c(Cl)c3)cc2)S1 (centres undefined),
9.4,10,9.1,,,,,,,56.7,O=C1NC(=O)/C(=C\c2ccc(OCC(=O)N3N=C(c4ccccc4)CC3c3ccc(Cl)c(Cl)c3)cc2)S1 (centres undefined),
